Measured values as given in ChEMBL document CHEMBL4152390, “Discovery of the First-in-Class Dual Histone Deacetylase-Proteasome Inhibitor” (J Med Chem, 2018).
Activity calls are given as the source filed them. No cut-off for these calls is given here.

Assays:
[1] = target: T1, Protein deacetylase HDAC6 (Homo sapiens) (UniProt Q9UBN7); experiment: Inhibition of HDAC6 in human SEM cells assessed as increase in acetyl-histone H3 expression at 0.1 to 10 uM after 24 hrs by immunoblot assay; type: cell-based
T1 sequence (whole entry): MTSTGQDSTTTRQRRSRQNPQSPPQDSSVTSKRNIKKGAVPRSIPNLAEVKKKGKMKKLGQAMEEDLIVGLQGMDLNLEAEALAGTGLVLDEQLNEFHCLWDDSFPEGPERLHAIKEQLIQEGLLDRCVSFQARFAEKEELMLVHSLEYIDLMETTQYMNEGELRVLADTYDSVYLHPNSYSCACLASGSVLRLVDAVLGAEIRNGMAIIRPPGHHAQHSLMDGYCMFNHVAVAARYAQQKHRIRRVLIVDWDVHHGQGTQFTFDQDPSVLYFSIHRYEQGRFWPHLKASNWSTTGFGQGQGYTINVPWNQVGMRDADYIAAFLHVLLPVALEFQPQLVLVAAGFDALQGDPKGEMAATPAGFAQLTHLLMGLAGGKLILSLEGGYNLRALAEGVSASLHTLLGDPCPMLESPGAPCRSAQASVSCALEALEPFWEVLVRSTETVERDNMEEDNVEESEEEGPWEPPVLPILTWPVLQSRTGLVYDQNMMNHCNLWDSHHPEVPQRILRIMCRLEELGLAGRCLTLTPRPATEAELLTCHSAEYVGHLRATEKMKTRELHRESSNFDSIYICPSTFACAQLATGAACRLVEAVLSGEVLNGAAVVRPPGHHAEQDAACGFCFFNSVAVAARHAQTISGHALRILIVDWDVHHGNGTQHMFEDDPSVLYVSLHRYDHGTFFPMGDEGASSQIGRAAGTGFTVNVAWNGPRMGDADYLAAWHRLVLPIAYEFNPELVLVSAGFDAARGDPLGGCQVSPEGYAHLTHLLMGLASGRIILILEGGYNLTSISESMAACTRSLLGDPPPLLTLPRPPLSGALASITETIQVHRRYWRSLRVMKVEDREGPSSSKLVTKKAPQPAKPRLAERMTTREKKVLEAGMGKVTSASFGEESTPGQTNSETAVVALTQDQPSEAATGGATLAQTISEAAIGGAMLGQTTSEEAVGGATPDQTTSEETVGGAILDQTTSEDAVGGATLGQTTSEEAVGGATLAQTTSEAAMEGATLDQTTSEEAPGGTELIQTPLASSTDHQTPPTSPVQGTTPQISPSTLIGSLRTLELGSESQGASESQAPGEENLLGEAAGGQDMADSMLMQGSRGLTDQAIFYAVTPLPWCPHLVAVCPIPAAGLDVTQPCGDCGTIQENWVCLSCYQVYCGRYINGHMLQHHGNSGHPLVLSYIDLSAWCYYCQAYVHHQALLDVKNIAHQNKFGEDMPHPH
In short: (§1)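 Cells exposed for 24 h at indicated concentrations; lysates immunoblotted for acetyl-α-tubulin, acetyl-histone H3, PARP, with GAPDH as loading control.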

SEM cells [2] = experiment: Cytotoxicity against human SEM cells after 72 hrs by CellTiter-Glo luminescent cell viability assay; type: functional, cell-based
In short: (§2)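 Inhibitors dispensed in increasing concentrations (50 nM–25 μM) and cells exposed 72 h. Viability read by ATP-dependent luminescence (CellTiter-Glo). Raw data normalized to controls. IC50 obtained by sigmoid dose–response fit with non-linear regression.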

KCL-22 = experiment: Cytotoxicity against human KCL22 cells after 72 hrs by CellTiter-Glo luminescent cell viability assay; type: functional, cell-based; conditions: KCL-22, 72 h; in short: as §2
Histone deacetylase 2 = Histone deacetylase 2 (Homo sapiens, UniProt Q92769); experiment: Inhibition of C-terminal GST-tagged recombinant human HDAC2 expressed in baculovirus infected insect cells using RHKK(Ac)AMC as substrate by fluorescence-based assay
SEM cells [3] = experiment: Inhibition of HDAC6/chymotrypsin-like activity of 20S proteasome in human SEM cells assessed as increase in HSP40 protein expression at 0.1 to 10 uM after 18 hrs by Western blot assay; type: cell-based
In short: (§3)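 Cells treated 18 h at indicated concentrations; lysates analysed by western blot for heat shock (Grp94, HSP70, HSP40, HSP27), UPR (BIP, ATF4, ATF6, pJNK) and autophagy (LC3B, p62) proteins.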

SEM cells [4] = experiment: Inhibition of HDAC6/chymotrypsin-like activity of 20S proteasome in human SEM cells assessed as increase in p62 protein expression at 0.1 to 10 uM after 18 hrs by Western blot assay; type: cell-based; in short: as §3
Homo sapiens = species: Homo sapiens; experiment: Inhibition of HDAC6/chymotrypsin-like activity of 20S proteasome in human HL60 cells assessed as increase in cleaved PARP expression at 0.1 to 10 uM after 24 hrs by immunoblot assay; type: cell-based; in short: as §1
SEM cells [5] = experiment: Inhibition of HDAC6/chymotrypsin-like activity of 20S proteasome in human SEM cells assessed as increase in cleaved PARP expression at 0.1 to 10 uM after 24 hrs by immunoblot assay; type: cell-based; in short: as §1
Histone deacetylase 8 = target: T2, Histone deacetylase 8 (Homo sapiens, UniProt Q9BY41); experiment: Inhibition of C-terminal His-tagged recombinant human HDAC8 expressed in baculovirus infected insect cells using RHK(Ac)K(Ac)AMC as substrate by fluorescence-based assay
T2 sequence (Q9BY41 whole entry): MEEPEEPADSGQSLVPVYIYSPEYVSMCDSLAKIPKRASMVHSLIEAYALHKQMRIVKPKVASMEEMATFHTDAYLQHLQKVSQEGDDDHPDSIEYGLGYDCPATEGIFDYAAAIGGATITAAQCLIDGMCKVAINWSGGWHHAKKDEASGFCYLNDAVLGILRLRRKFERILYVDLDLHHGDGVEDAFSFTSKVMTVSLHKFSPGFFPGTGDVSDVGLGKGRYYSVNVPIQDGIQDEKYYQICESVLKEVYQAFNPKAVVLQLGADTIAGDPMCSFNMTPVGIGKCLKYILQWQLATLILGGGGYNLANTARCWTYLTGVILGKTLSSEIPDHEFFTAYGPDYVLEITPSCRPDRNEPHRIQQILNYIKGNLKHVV

SEM cells [6] = experiment: Inhibition of HDAC6/chymotrypsin-like activity of 20S proteasome in human SEM cells assessed as increase in HSP70 protein expression at 0.1 to 10 uM after 18 hrs by Western blot assay; type: cell-based; in short: as §3
SEM cells [7] = experiment: Antiproliferative activity against human SEM cells at IC50 to 2 times IC50 after 24 to 72 hrs by trypan exclusion method; type: functional, cell-based
[8] = target: Proteasome Macropain subunit (Homo sapiens) (UniProt P49721); experiment: Inhibition of trypsin-like activity of 20S proteasome in human SEM cells at 4 nM to 25 uM using Z-LRR-aminoluciferin as substrate after 2 hrs by proteasome-Glo assay; type: cell-based
Chain of Proteasome Macropain subunit (Homo sapiens) (P49721 whole entry): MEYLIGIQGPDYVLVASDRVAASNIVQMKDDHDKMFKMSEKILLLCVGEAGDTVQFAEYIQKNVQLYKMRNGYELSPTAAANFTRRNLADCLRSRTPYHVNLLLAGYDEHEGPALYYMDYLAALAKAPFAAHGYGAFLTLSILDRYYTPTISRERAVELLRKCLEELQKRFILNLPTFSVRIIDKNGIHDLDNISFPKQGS

Chain of Histone deacetylase 2 (Q92769 whole entry): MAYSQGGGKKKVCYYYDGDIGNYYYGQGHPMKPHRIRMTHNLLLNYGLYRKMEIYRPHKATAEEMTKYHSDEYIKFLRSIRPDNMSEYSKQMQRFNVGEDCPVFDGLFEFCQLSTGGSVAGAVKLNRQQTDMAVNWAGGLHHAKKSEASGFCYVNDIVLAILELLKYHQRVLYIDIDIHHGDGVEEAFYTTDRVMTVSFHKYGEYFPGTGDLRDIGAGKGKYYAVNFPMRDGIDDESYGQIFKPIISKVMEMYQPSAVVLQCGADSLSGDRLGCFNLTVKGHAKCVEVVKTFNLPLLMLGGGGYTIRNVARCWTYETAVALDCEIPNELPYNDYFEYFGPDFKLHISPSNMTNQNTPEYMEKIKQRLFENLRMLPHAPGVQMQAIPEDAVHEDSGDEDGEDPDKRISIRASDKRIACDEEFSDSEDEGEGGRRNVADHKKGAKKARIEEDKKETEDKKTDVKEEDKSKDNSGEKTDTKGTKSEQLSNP

inhibition [1]: Active | IC50 (Histone deacetylase 2): 18000 nM | IC50 (Histone deacetylase 8): 530 nM | inhibition [8]: inactive
SMILES: C[C@H](NC(=O)[C@H](CC(=O)NCC(C)(C)C)NC(=O)c1ccc(C(=O)NO)cc1)C(=O)NCc1ccccc1
IC50 (SEM cells [2]): 890 nM | IC50 (KCL-22): 3140 nM | inhibition (SEM cells [3]): Active | inhibition (SEM cells [4]): Active | inhibition (Homo sapiens): Active | inhibition (SEM cells [5]): Active | inhibition (SEM cells [6]): Active | Activity (SEM cells [7]): Active
